This note sets out measurements from BindingDB's records for doi:10.1021/jm020875j (Boehringer Ingelheim Pharma, 2002).

The assay deals with Sodium channel protein type 1/2/3 subunit alpha (Rattus norvegicus, UniProt P04774+P04775+P08104). The experiment in a line: Displacement of [3H]BTX from sodium channel of rat cerebral cortex synaptosomes. The method, boiled down:
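Synaptosomal membranes from rat cerebral cortex incubated 1 h at 37 °C with 1 nmol/L [3H]BTX-B in choline Cl/HEPES-Tris buffer pH 7.4 containing glucose, KCl and MgSO4, plus scorpion venom. Nonspecific binding defined with 100 μmol/L aconitine. Stopped by vacuum filtration through glass fiber and two buffer washes.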
On the technique in general: Displacement assays read how much labelled ligand stays bound in the presence of the test substance.
The term Ki denotes a measure of affinity in units of concentration, obtained from inhibition or displacement. Higher therefore signals lower affinity. The molecule `CN(c1nc2ccccc2s1)C1CCN(C[C@H](O)COc2ccc(F)c(F)c2)CC1` had a Ki of 203 nM.
Under `Cc1cccc(C)c1OC[C@@H](C)N` stands 22700 nM; under `C[C@@H](CN1CCC2(C)c3ccc(O)cc3C[C@@H]1C2(C)C)Oc1ccccc1`, 149 nM; under `COC(C)CN1CCC2(C)c3ccc(O)cc3C[C@@H]1C2(C)C` (some centres undefined), over 10000 nM.
The value for `CO[C@@H](C)CN1CCC2(C)c3cccc(O)c3C[C@H]1C2(C)C` was 10000 nM.
The molecule `C[C@H](CN1CCC2(C)c3ccc(O)cc3C[C@H]1C2(C)C)Oc1ccccc1` returned a Ki of 864 nM.
The value for `CO[C@H](C)CN1CCC2(C)c3cccc(O)c3C[C@@H]1C2(C)C` was 3310 nM; that for `CO[C@@H](C)CN1CCC2(C)c3ccccc3C[C@@H]1C2(C)C` was 4700 nM.
The value for `C[C@@H](CN1CCC2(C)c3ccc(O)cc3C[C@@H]1C2(C)C)OCc1ccccc1` was 312 nM.
Under `CC1[C@H]2Cc3c(O)cccc3C1(C)CCN2C[C@H](C)OCc1ccccc1` (some centres undefined) stands 54 nM; under `C[C@H](CN1CCC2(C)c3ccc(O)cc3C[C@H]1C2(C)C)OCc1ccccc1`, 1230 nM.
The molecule `C[C@@H](CN1CCC2(C)c3ccc(O)cc3C[C@H]1C2(C)C)Oc1ccccc1` displayed a Ki of 1530 nM.
Under `C[C@H](CN1CCC2(C)c3cccc(O)c3C[C@@H]1C2(C)C)OCC1CCCCC1` stands 241 nM; under `CC12CCN(CCc3ccccc3)[C@H](Cc3cc(O)ccc31)C2(C)C`, 1060 nM; under `C[C@@H](CN1CCC2(C)c3cccc(O)c3C[C@@H]1C2(C)C)OCC1CCCCC1`, 208 nM.
As to `CC(CN1CCC2(C)C[C@@H]1Cc1c(O)cccc12)OCc1ccccc1` (some centres undefined), the Ki is 47 nM.
Turning to `CC1[C@H]2Cc3c(O)cccc3C1(C)CCN2C[C@@H](C)OCc1ccccc1` (some centres undefined), the Ki amounted to 153 nM.
The value for `COC(C)CN1CCC2(C)c3cc(O)ccc3C[C@@H]1C2(C)C` (some centres undefined) was 6010 nM; that for `C[C@@H](CN1CCC2(C)c3ccc(O)cc3C[C@H]1C2(C)C)OCc1ccccc1` was 1870 nM; that for `C[C@H](CN1CCC2(C)c3cccc(O)c3C[C@H]1C2(C)C)OCc1ccccc1` was 1490 nM.
The value for `C[C@@H](CN1CCC2(C)c3cccc(O)c3C[C@H]1C2(C)C)OCc1ccccc1` was 1330 nM; that for `C[C@H](CN1CCC2(C)c3ccc(O)cc3C[C@@H]1C2(C)C)Oc1ccccc1` was 662 nM.
The value for `CC12CCN(CCc3ccccc3)[C@@H](Cc3cc(O)ccc31)C2(C)C` was 1290 nM; that for `CO[C@@H](C)CN1CCC2(C)c3cccc(O)c3C[C@@H]1C2(C)C` was 783 nM.
Molecule `COC(C)CN1CCC2(C)c3c(O)cccc3C[C@@H]1C2(C)C` (some centres undefined) yielded a Ki of 8990 nM.
`CO[C@H](C)CN1CCC2(C)c3cccc(O)c3C[C@H]1C2(C)C` gave a Ki of 10000 nM.
Under `C[C@H](CN1CCC2(C)c3ccc(O)cc3C[C@@H]1C2(C)C)OCc1ccccc1` stands 382 nM.
The value for `COc1ccc2c(c1)[C@]13CCCC[C@@H]1[C@H](C2)N(C)CC3` [DEXTROMETHORPHAN] was 4800 nM; that for `Cc1ccc(-c2nc(C)c(CN3CCN(C(c4ccccc4)c4ccccc4)CC3)[nH]2)cc1` [Lifarizine] was 259 nM.
